How the values were obtained:
Rattus norvegicus [1] = assay: Antinociceptive activity in Wistar rat partial sciatic nerve ligation model assessed as reversal of spontaneous pain response at 100 mg/kg, ip after 30 mins (reference value: 3.2 +/- 0.3%); type: functional; settings: route intraperitoneal
Rattus norvegicus [2] = assay: Antinociceptive activity in Wistar rat chronic constriction injury model assessed as reversal of cold allodynia at 100 mg/kg, ip after 30 mins (reference value: 0.6 +/- 2.7%); type: functional; settings: route intraperitoneal
Rattus norvegicus [3] = assay: Antinociceptive activity in Wistar rat partial sciatic nerve ligation model assessed as reversal of cold allodynia at 100 mg/kg, ip after 120 mins (reference value: 1.5 +/- 0.5%); type: functional; settings: route intraperitoneal
Rattus norvegicus [4] = assay: Antinociceptive activity in Wistar rat chronic constriction injury model assessed as reversal of spontaneous pain response at 100 mg/kg, ip after 30 mins (reference value: 8.9 +/- 4.6%); type: functional; settings: route intraperitoneal
Rattus norvegicus [5] = assay: Antinociceptive activity in Wistar rat chronic constriction injury model assessed as reversal of cold allodynia at 100 mg/kg, ip after 60 mins (reference value: 6.3 +/- 1.9%); type: functional; settings: route intraperitoneal
Rattus norvegicus [6] = assay: Antinociceptive activity in Wistar rat partial sciatic nerve ligation model assessed as reversal of mechanical allodynia at 100 mg/kg, ip after 120 mins (reference value: 2.9 +/- 0.3%); type: functional; settings: route intraperitoneal
Rattus norvegicus [7] = assay: Antinociceptive activity in Wistar rat partial sciatic nerve ligation model assessed as reversal of cold allodynia at 100 mg/kg, ip after 60 mins (reference value: 2.5 +/- 0.3%); type: functional; settings: route intraperitoneal
Rattus norvegicus [8] = assay: Antinociceptive activity in Wistar rat partial sciatic nerve ligation model assessed as reversal of tactile allodynia at 100 mg/kg, ip after 30 mins (reference value: 7.7 +/- 0.7%); type: functional; settings: route intraperitoneal
Mus musculus [9] = assay: Neurotoxicity in Swiss albino mouse assessed as minimal motor impairment at 300 mg/kg after 0.5 hrs by rotarod test; type: toxicity, organism-based; parameters: dose 300 mg/kg; settings: in vivo
In short: (§1)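 Swiss albino mice of either sex, 20-25 g, dosed at 30, 100 and 300 mg/kg, three per group. Minimal motor impairment scored by rotarod at 0.5 and 4.0 h after dosing. Reported value is the lowest dose giving impairment in half or more of the mice.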

Rattus norvegicus [10] = assay: Antinociceptive activity in Wistar rat partial sciatic nerve ligation model assessed as reversal of cold allodynia at 100 mg/kg, ip after 30 mins (reference value: 4.1 +/- 1.0%); type: functional; settings: route intraperitoneal
Rattus norvegicus [11] = assay: Antinociceptive activity in Wistar rat chronic constriction injury model assessed as reversal of tactile allodynia at 100 mg/kg, ip after 120 mins (reference value: 4.1 +/- 2.1%); type: functional; settings: route intraperitoneal
Rattus norvegicus [12] = assay: Antinociceptive activity in Wistar rat partial sciatic nerve ligation model assessed as reversal of spontaneous pain response at 100 mg/kg, ip after 60 mins (reference value: 2.9 +/- 0.3%); type: functional; settings: route intraperitoneal
Rattus norvegicus [13] = assay: Antinociceptive activity in Wistar rat chronic constriction injury model assessed as reversal of mechanical allodynia at 100 mg/kg, ip after 120 mins (reference value: 5.3 +/- 0.5%); type: functional; settings: route intraperitoneal
Mus musculus [14] = assay: Antinociceptive activity in Swiss albino mouse assessed as inhibition of formalin-induced flinching at 100 mg/kg administered 30 mins prior to test measured up to 5 mins relative to control; type: functional
Mus musculus [15] = assay: Antinociceptive activity in Swiss albino mouse assessed as inhibition of formalin-induced flinching at 100 mg/kg administered 30 mins prior to test measured for 10 to 30 mins relative to control; type: functional
Rattus norvegicus [16] = assay: Antinociceptive activity in Wistar rat chronic constriction injury model assessed as reversal of cold allodynia at 100 mg/kg, ip after 120 mins (reference value: 5.4 +/- 1.9%); type: functional; settings: route intraperitoneal
Rattus norvegicus [17] = assay: Antinociceptive activity in Wistar rat chronic constriction injury model assessed as reversal of mechanical allodynia at 100 mg/kg, ip after 60 mins (reference value: 4.9 +/- 1.0%); type: functional; settings: route intraperitoneal
Rattus norvegicus [18] = assay: Antinociceptive activity in Wistar rat partial sciatic nerve ligation model assessed as reversal of spontaneous pain response at 100 mg/kg, ip after 120 mins (reference value: 1.2 +/- 0.1%); type: functional; settings: route intraperitoneal
Rattus norvegicus [19] = assay: Antinociceptive activity in Wistar rat partial sciatic nerve ligation model assessed as reversal of mechanical allodynia at 100 mg/kg, ip after 60 mins (reference value: 2.8 +/- 0.3%); type: functional; settings: route intraperitoneal
Rattus norvegicus [20] = assay: Antinociceptive activity in Wistar rat chronic constriction injury model assessed as reversal of spontaneous pain response at 100 mg/kg, ip after 120 mins (reference value: 4.5 +/- 0.2%); type: functional; settings: route intraperitoneal
Rattus norvegicus [21] = assay: Antinociceptive activity in Wistar rat chronic constriction injury model assessed as reversal of mechanical allodynia at 100 mg/kg, ip after 30 mins (reference value: 4.7 +/- 2.1%); type: functional; settings: route intraperitoneal
Rattus norvegicus [22] = assay: Antinociceptive activity in Wistar rat partial sciatic nerve ligation model assessed as reversal of mechanical allodynia at 100 mg/kg, ip after 30 mins (reference value: 2.9 +/- 0.3%); type: functional; settings: route intraperitoneal
Rattus norvegicus [23] = assay: Antinociceptive activity in Wistar rat partial sciatic nerve ligation model assessed as reversal of tactile allodynia at 100 mg/kg, ip after 120 mins relative to control; type: functional; settings: route intraperitoneal
Mus musculus [24] = assay: Neurotoxicity in Swiss albino mouse assessed as minimal motor impairment at 300 mg/kg after 4 hrs by rotarod test; type: toxicity, organism-based; parameters: dose 300 mg/kg; settings: in vivo; in short: as §1
Rattus norvegicus [25] = assay: Antinociceptive activity in Wistar rat chronic constriction injury model assessed as reversal of spontaneous pain response at 100 mg/kg, ip after 60 mins (reference value: 4.6 +/- 0.6%); type: functional; settings: route intraperitoneal
Rattus norvegicus [26] = assay: Antinociceptive activity in Wistar rat chronic constriction injury model assessed as reversal of tactile allodynia at 100 mg/kg, ip after 60 mins (reference value: 1.3 +/- 0.3%); type: functional; settings: route intraperitoneal
Mus musculus [27] = assay: Antinociceptive activity in Swiss albino mouse assessed as inhibition of acetic acid-induced writhing at 100 mg/kg administered 30 mins prior to acetic acid-challenge measured for 30 mins relative to control; type: functional
In short: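 Swiss albino mice (20–25 g, either sex); writhing induced by i.p. 0.1 mL of 2.0% v/v acetic acid given half an hour after test compound dosing.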

Rattus norvegicus [28] = assay: Antinociceptive activity in Wistar rat partial sciatic nerve ligation model assessed as reversal of tactile allodynia at 100 mg/kg, ip after 60 mins (reference value: 12.5 +/- 1.2%); type: functional; settings: route intraperitoneal
Rattus norvegicus [29] = assay: Antinociceptive activity in Wistar rat chronic constriction injury model assessed as reversal of tactile allodynia at 100 mg/kg, ip after 30 mins (reference value: 3.4 +/- 0.8%); type: functional; settings: route intraperitoneal

Row | SMILES | Activity (Rattus norvegicus [1]) | Activity (Rattus norvegicus [2]) | Activity (Rattus norvegicus [3]) | Activity (Rattus norvegicus [4]) | Activity (Rattus norvegicus [5]) | Activity (Rattus norvegicus [6]) | Activity (Rattus norvegicus [7]) | Activity (Rattus norvegicus [8]) | Activity (Rattus norvegicus [10]) | Activity (Rattus norvegicus [11]) | Activity (Rattus norvegicus [12]) | Activity (Rattus norvegicus [13]) | Activity (Rattus norvegicus [16]) | Activity (Rattus norvegicus [17]) | Activity (Rattus norvegicus [18]) | Activity (Rattus norvegicus [19]) | Activity (Rattus norvegicus [20]) | Activity (Rattus norvegicus [21]) | Activity (Rattus norvegicus [22]) | Activity (Rattus norvegicus [23]) | also measured
1 | CCN1CCc2c(c(C(C)(C)C)nn2C(=O)Nc2cccc(C(F)(F)F)c2)C1 | 87.3% | 55.6% | 15% | 89.5% | 35% | 45.8% | 19.1% | 24.7% | 52.7% | 9.9% | 42.2% | 12.1% | 9.3% | 12.2% | 19.8% | 59.5% | 75.2% | 3.6% | 52.8% | 13% | Activity (Mus musculus [9]): Non-toxic; inhibition in vivo at 100 mg/kg (Mus musculus [14]): 2.6%; inhibition in vivo at 100 mg/kg (Mus musculus [15]): 55.1%; Activity (Mus musculus [24]): Non-toxic; Activity (Rattus norvegicus [25]): 65.6%; Activity (Rattus norvegicus [26]): 13.7%; inhibition in vivo at 100 mg/kg (Mus musculus [27]): 61.4%; Activity (Rattus norvegicus [28]): 13%; Activity (Rattus norvegicus [29]): 6.7%
2 | CCN1CCc2c(c(C(C)(C)C)nn2C(=O)Nc2ccc(Cl)cc2)C1 | 20.9% | 17.8% | 10.6% | 18.3% | 10.8% | 11.1% | 17.2% | 15.1% | 18.2% | 12.8% | 13.9% | 2.2% | 10.5% | 11.7% | 6.3% | 16.7% | 12.5% | 20% | 11.1% | 28.5% | Activity (Mus musculus [9]): Non-toxic; inhibition in vivo at 100 mg/kg (Mus musculus [14]): 3.5%; inhibition in vivo at 100 mg/kg (Mus musculus [15]): 68.3%; Activity (Mus musculus [24]): Non-toxic; Activity (Rattus norvegicus [25]): 22.3%; Activity (Rattus norvegicus [26]): 13.8%; inhibition in vivo at 100 mg/kg (Mus musculus [27]): 15.8%; Activity (Rattus norvegicus [28]): 3.5%; Activity (Rattus norvegicus [29]): 13.8%
3 | CCN1CCc2c(c(C)nn2C(=O)Nc2cc(C)ccc2F)C1 | 57.6% | 15% | 7.9% | 15% | 21.2% | 18.2% | 16% | 20.2% | 13% | 13.7% | 26.6% | 14.3% | 2.8% | 42.9% | 17.3% | 40.2% | 51.8% | 35.7% | 44.8% | 3.5% | Activity (Mus musculus [9]): Non-toxic; inhibition in vivo at 100 mg/kg (Mus musculus [14]): 5.2%; inhibition in vivo at 100 mg/kg (Mus musculus [15]): 15%; Activity (Mus musculus [24]): Non-toxic; Activity (Rattus norvegicus [25]): 11%; Activity (Rattus norvegicus [26]): 9.9%; inhibition in vivo at 100 mg/kg (Mus musculus [27]): 10.5%; Activity (Rattus norvegicus [28]): 15.1%; Activity (Rattus norvegicus [29]): 6.6%
4 | CCN1CCc2c(c(C(C)(C)C)nn2C(=O)Nc2cc(C)ccc2F)C1 | 15.5% | 3.4% | 19.3% | 14.4% | 7.1% | 8.8% | 16.4% | 12.2% | 19.3% | 4.5% | 9.9% | 8.8% | 12% | 12.7% | 7.5% | 12.1% | 53.9% | 13.8% | 12.1% | 4.5% | Activity (Mus musculus [9]): Non-toxic; inhibition in vivo at 100 mg/kg (Mus musculus [14]): 7%; inhibition in vivo at 100 mg/kg (Mus musculus [15]): 60.5%; Activity (Mus musculus [24]): Non-toxic; Activity (Rattus norvegicus [25]): 20.5%; Activity (Rattus norvegicus [26]): 12.2%; inhibition in vivo at 100 mg/kg (Mus musculus [27]): 17.5%; Activity (Rattus norvegicus [28]): 12.2%; Activity (Rattus norvegicus [29]): 19.7%
5 | NCC1(CC(=O)O)CCCCC1 [GABAPENTIN] | 92.9% | 58% | 32.1% | 71.2% | 42.9% | 55.8% | 58.2% | 43.1% | 54.1% | 50.7% | 94.2% | 75.7% | 35.6% | 78.6% | 82.4% | 91.3% | 88.8% | 92.9% | 86.2% | 58.5% | Activity (Rattus norvegicus [25]): 91.2%; Activity (Rattus norvegicus [26]): 59.4%; Activity (Rattus norvegicus [28]): 56.1%; Activity (Rattus norvegicus [29]): 35.4%
